XBP1 UPR activ: activators of adaptive XBP1 UPR arm, primary screen, cell-based, CHO-XBP1 luciferase reporter, luminescence, uHTS | AID 463104, 2010 | activation, % at 20 µM | IRE1-XBP1 UPR activation; percent of tunicamycin response, DMSO as zero | 330,000 compounds, 0.33% hits;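 active = versus positive control, 20 µM dose yields 30% or more activation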;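 note: 100% = tunicamycin at 10 µg/mL and 0% = DMSO only wells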
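Assay system: IRE1-XBP1 luciferase reporter CHO line. Input: 1000 cells/well. Buffer or medium: F12 with 10% serum. Doses: 20 µM, 1% DMSO. Times: overnight seeding at 37 °C, 6 h compound treatment at 37 °C. Technique: Steady-Glo luciferase glow luminescence, 10 min after reagent addition.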
Lipid droplet: inhibitors of hepatocyte lipid droplet formation, primary screen, imaging, high-throughput imaging, BODIPY stain. 240,000 compounds, 0.4% hits. AML12 mouse hepatocytes, oleate lipid droplets. AID 1656, 2009. inhibition, % at 6.5 µM;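 active = lipid droplet intensity inhibited by at least 50%, with more than 500 cells counted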
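Material – mouse AML12 hepatocyte cell line, fixed after treatment · Compound dosing – one dose, 6.5 µM compound · Times – compound with oleate, overnight · Measured by – Image-based BODIPY and DAPI two-channel analysis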
ANO1 activ: TMEM16A chloride channel activators or potentiators, primary screen, cell-based, HTS; 340,000 compounds, 0.3% hits; Anoctamin-1 (Mus musculus), Q8BHY3; B-score at 10 µM; HEK293 TMEM16A/YFP-H148Q/I152L, iodide quench fluorescence; hits give low values; AID 623877, 2012;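 active = fluorescence-ratio B-score plate-corrected deviation score at least 3 library SD below zero, with starting fluorescence score within 5 deviations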;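 note: channel opened by trigger with iodide after compound preincubation; score built on the fluorescence ratio of max minus min over baseline; more negative score means more quench and so TMEM16A activation or potentiation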
Target sequence (Q8BHY3 whole entry, looked up): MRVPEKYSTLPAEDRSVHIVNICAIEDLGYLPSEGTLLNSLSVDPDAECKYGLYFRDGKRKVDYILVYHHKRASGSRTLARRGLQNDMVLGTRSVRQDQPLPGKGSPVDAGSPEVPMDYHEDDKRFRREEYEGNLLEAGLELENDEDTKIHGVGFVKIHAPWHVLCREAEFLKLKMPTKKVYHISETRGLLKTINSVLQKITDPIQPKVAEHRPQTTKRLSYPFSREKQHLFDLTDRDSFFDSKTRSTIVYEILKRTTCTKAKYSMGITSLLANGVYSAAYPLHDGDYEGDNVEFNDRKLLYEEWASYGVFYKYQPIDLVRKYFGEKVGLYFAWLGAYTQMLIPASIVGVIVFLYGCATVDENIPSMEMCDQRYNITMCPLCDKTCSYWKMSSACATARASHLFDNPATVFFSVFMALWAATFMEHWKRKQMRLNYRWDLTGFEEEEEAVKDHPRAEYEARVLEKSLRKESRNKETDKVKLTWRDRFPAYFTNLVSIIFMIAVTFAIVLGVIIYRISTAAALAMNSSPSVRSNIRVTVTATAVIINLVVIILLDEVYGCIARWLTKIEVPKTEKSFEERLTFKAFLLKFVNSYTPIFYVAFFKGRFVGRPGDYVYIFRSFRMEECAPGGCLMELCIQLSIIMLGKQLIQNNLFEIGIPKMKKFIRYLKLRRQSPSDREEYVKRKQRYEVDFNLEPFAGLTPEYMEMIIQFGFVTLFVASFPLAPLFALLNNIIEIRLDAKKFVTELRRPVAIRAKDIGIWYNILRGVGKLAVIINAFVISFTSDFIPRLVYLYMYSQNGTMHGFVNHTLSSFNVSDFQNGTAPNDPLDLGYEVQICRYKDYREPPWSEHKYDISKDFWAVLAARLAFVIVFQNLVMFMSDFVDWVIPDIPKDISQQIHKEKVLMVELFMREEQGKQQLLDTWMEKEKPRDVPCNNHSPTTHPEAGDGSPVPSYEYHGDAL
CHOP UPR activ: activators of apoptotic CHOP UPR arm, primary screen, cell-based, CHO-CHOP luciferase reporter, luminescence, uHTS; UPR activation; percent of tunicamycin response over DMSO baseline; activation, % at 10 µM; 330,000 compounds, 0.34% hits; AID 449763, 2010;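 active = at 10 µM dose, activation of 40% or more, normalized to positive control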;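 note: 100% = tunicamycin at 10 µg/mL and 0% = DMSO alone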
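Assay system: CHO cells with stable CHOP pathway luciferase reporter; Buffer or medium: F12 plus 10% serum; Times: 16-18 h cell attachment, then 6 h compound exposure, 37 °C; Signal: luciferase luminescence; Read-out basis: percent activation relative to tunicamycin control; Control set: tunicamycin high control, DMSO low control.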
CHOP inh: inhibitors of CHOP promoter induction, primary screen, cell-based, unfolded protein response, luciferase reporter. CHO-K1 CHOP-promoter luciferase, tunicamycin-induced, 15-18 h. inhibition, % at 10 µM. 220,000 compounds, 3.8% hits. AID 2732, 2010;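 active = compounds that reduced the stress-induced luciferase reporter signal by more than about 70% of percent inhibition, limit read from the data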;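 note: 0% = tunicamycin plus vehicle and 100% = wells without tunicamycin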
TMEM16A inh: TMEM16A chloride channel inhibitors, primary screen, cell-based, HTS | HEK293 TMEM16A/YFP iodide influx fluorescence, ionomycin | 310,000 compounds, 1.2% hits | normalized B-score (activity score, 25-100; higher = stronger inhibition) at 10 µM;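 active = ratio plate-corrected score three or more library SD toward inhibition, starting fluorescence score within five deviations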;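 note: score derived from kinetic fluorescence span divided by baseline fluorescence per well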
Numbers without * were called inactive; i = inactive; / = not tested or not shown. In the library only some 4.2% were active in any assay of this set; here they are far more common.

SMILES	XBP1 UPR activ	Lipid droplet	ANO1 activ	CHOP UPR activ	CHOP inh	TMEM16A inh
CCOc1ccccc1/C=N/Nc1ccccc1[N+](=O)[O-]	8	/	i	5	34	i
O=C(COC(=O)c1ccccc1C(=O)c1ccccc1)Nc1ccc(SC(F)F)cc1	-3	-9	i	4	49	100*
COc1ccc(OC)c(CCNC(=O)Cn2nc(C)c3c(C)n(-c4ccc(C)cc4)nc3c2=O)c1	-4	41	i	2	/	i
CC(C)Cc1nc(N2CCCCC2)c(C#N)c2c1CCC2	-1	/	i	3	43	i
CCCC(=O)c1ccc(N2CCN(C(=O)c3ccc(Br)cc3)CC2)c(F)c1	-2	/	i	0	73*	i
Cc1cnc(NC(=O)c2nn(C)cc2[N+](=O)[O-])s1	-3	8	i	2	-13	/
O=C(COc1ccc2ccccc2c1)Nc1nnc(-c2ccco2)s1	0	-3	/	2	72*	i
CC(C)(CNC(=O)c1cccc(NS(=O)(=O)c2ccc(Br)cc2)c1)N1CCOCC1	-4	-8	i	1	/	i
C=CCCC(=O)Nc1nc(C)c(-c2csc(Nc3cc(OC)ccc3OC)n2)s1	2	/	i	0	75*	i
COc1cc(C(C)=O)ccc1Oc1ccc(S(=O)(=O)N2CCOCC2)cn1	1	/	i	0	/	/
CC(C)(C)OC(=O)C[C@@H]1C/C=C\C[C@@H](CC(=O)N(CCO)Cc2ccccc2)C(=O)NCCOC1=O	-1	/	-4.8*	2	/	/
CCc1nnc(NC(=O)CN2CCC(O)(c3ccccc3OC)CC2)s1	-4	/	i	-1	21	i
C=CC[n+]1ccc(/C=C2\C=Cc3cc(C)ccc3N2CC)c2ccccc21	/	-37	i	/	75*	/
C=CCn1c(-c2cc(-c3ccc(C)cc3)nc3ccccc23)n[nH]c1=S	6	-5	i	2	70*	i
CCOC(=O)C1(CCc2ccccc2)CCN(Cc2ccc(OC)cc2)CC1	1	-9	i	-1	13	25*
CCCCCCCC(=O)N/N=C/c1cccnc1	-2	13	i	2	17	i
Cc1ccc(S(=O)(=O)N2CCN(C(C)C(=O)Nc3ccccc3-c3ccccc3)CC2)cc1 (centres undefined)	0	-53	i	2	24	i
Cc1ccc([N+](=O)[O-])cc1N=Nc1c(-c2ccc([N+](=O)[O-])cc2)[nH]n(C(N)=S)c1=O	/	22	-5.4*	/	78*	/
CCOC(=O)c1c(NC(=O)C2C3C=CC(C3)C2C(=O)O)sc2c1CCC(CC)C2 (centres undefined)	-2	1	i	0	72*	i
COc1ccccc1-c1nc2s/c(=C\c3cccs3)c(=O)n2n1	-1	1	i	-1	83*	i
COc1ccc(-c2cc(=O)c3cc(OC)ccc3o2)cc1	0	0	i	-4	78*	i
O=C(NCC1CCCO1)C1CCN(C2CCN(C(=O)CC3CCCC3)CC2)CC1 (centres undefined)	-3	12	-6.6*	0	1	i
CC1=NN(c2ccc(C)cc2)C(=O)/C1=C/c1ccc(-c2cc([N+](=O)[O-])ccc2O)o1	0	/	i	2	/	/
O=C(CN1c2ccccc2Sc2ccccc21)NNC(=O)Nc1ccc(Cl)c(Cl)c1	-3	24	i	1	20	i
CCOc1[nH]n(-c2ccccc2)c(=O)c1C=Nc1ccc(C)cc1	1	-6	i	0	77*	i
SMILES	XBP1 UPR activ	Lipid droplet	ANO1 activ	CHOP UPR activ	CHOP inh	TMEM16A inh
COc1ccc(Cn2c(=S)[nH]c3cc(OC)c(OC)cc3c2=O)cc1	20	20	i	7	83*	i
COc1ccc(C2N3CC4(C)CN2CC(C)(C3)C4O)cc1OC (centres undefined)	0	23	i	1	-22	i
COCCCNC(=S)N(Cc1ccccc1)Cc1nc2ccccc2c(=O)[nH]1	-4	3	i	-1	-9	25*
CCC(C)(C)NC(=O)C(c1ccc(C)o1)N(Cc1cccs1)C(=O)Cn1nnc2ccccc21 (centres undefined)	-5	/	i	0	77*	i
CCOC(=O)c1cnc2ccc(OCC)cc2c1N1CCN(c2ccccc2OC)CC1	0	-5	i	1	88*	i
CC1CC(C)CN(C(=O)c2ccc3c(=O)n(Cc4ccc5c(c4)OCO5)c(=S)[nH]c3c2)C1 (centres undefined)	-2	/	i	-1	95*	i
COc1ccc(CC(=O)Oc2ccc(Br)cc2F)cc1S(=O)(=O)N1CCOCC1	-4	/	i	-1	/	i
Cc1ccc(N2CCN(C(=O)N3CCOCC3)CC2)c(C)c1	2	5	i	1	-1	i
CCOC(=O)C1C(c2ccccc2O)NC(=O)NC1(O)C(F)(F)F (centres undefined)	0	-3	i	-1	/	i
Cc1nc(SCC(N)=O)c([N+](=O)[O-])[nH]1	0	5	i	2	-14	i
Cc1ccc2c(c1)N(CC(=O)N1CCCC1)C(=O)C(C)O2 (centres undefined)	-3	/	i	-1	/	i
CC(=O)OC1COC(N2CCc3cc(Br)c([N+](=O)[O-])cc32)C(OC(C)=O)C1OC(C)=O (centres undefined)	-1	-1	i	-1	89*	i
Cc1ccc(C(=O)C(c2ccccc2)N2Cc3ccccc3C2=N)cc1 (centres undefined)	9	-38	i	1	70	100*
CC(C)CN1CCN(Cc2ccc(C#CC(C)(C)O)cc2)CC1CCO (centres undefined)	-2	-7	i	-1	1	i
Cc1cccc(C)c1NC(=O)CSc1nc(-c2ccco2)cc(C(F)(F)F)n1	-2	-47	i	2	85*	i
Cn1c(CC(=O)Nc2ccccc2Cl)nnc1SCC(=O)Nc1nncs1	-2	-1	i	-1	/	i
CCN(CC(=O)NC(C)(C)C)C(=O)c1ccccc1SCC(=O)NC1CCCCCCC1	-5	-7	i	2	/	i
CCOC(=O)CSc1nnc(NC(=O)c2cccc(S(=O)(=O)N3CCCCCC3)c2)s1	-1	/	i	0	16	25*
CSCCC(NC(=O)c1ccccc1)C(=O)NCCCSc1ccccc1 (centres undefined)	-4	/	i	-1	/	/
Cc1cc(C)cc(NC(=S)N(CCN2CCCCC2)Cc2ccco2)c1	-2	-9	i	-1	3	i
Cc1cc(C)c(NS(=O)(=O)c2cccc3cccnc23)c(C)c1	-1	-2	i	-1	4	i

Screening data: PubChem BioAssay, several laboratories
